Sampled rows, rich in hits. Any-hit rate of the full collection: about 4%.
FAS TE block: blocks the thioesterase domain of human fatty acid synthase | AID 602261 | actives 0.67% (n = 360,000) | P49327 | inhibition, % at 15 µM | recombinant FAS-TE, OMFH fluorogenic substrate, fluorescence endpoint;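 active = compounds whose normalised, plate-corrected inhibition of enzyme fluorescence in the single-dose primary screen is 50% or more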;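 note: 0% = DMSO with enzyme and 100% = substrate without enzyme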
SENP1 FRET inh: inhibitors of human SENP1 SUMO protease catalytic domain | actives 0.21% (n = 360,000) | recombinant SENP1 catalytic domain, CyPet-SUMO1-YPet FRET cleavage | inhibition, % at 10 µM;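 active = inhibition at least 30% at 10 µM, raw YFP signal under a set limit, fluorescence ratio 0.5 to 1.5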;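 note: 0% = enzyme with DMSO and 100% = no enzyme wells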
Target sequence (Q9P0U3 419-644 limits assumed): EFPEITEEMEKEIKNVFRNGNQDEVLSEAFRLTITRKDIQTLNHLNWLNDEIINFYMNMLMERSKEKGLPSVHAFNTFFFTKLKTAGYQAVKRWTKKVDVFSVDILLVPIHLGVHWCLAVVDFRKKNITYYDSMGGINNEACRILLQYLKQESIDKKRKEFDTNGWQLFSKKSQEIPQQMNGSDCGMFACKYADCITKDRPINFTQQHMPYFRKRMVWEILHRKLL
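System: Recombinant human SENP1 catalytic domain, His6-tagged | Incubation: Enzyme reaction for 50 min at room temperature, dark | Medium: Tris pH 8 with BME, BSA, NP40 and catalase | Also added: 25 nM SUMO1 FRET substrate | Compound: 10 µM single point, 0.5% DMSO | Measured by: FRET fluorescence in CFP and YFP emission channels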
Arrestin-AP2 inh: human beta-arrestin and AP2 interaction inhibition | FITC-arrestin peptide / GST-AP2 beads, flow cytometry; AP2 beta2 appendage carries R879A mutation | inhibition, % at 10 µM | actives 0.31% (n = 340,000);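 active = inhibition above a set limit, near 3 SD of compounds lacking own fluorescence, cut at about 54% in these data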;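 note: plate controls were DMSO wells for no effect and 5 µM unlabelled arrestin peptide for full effect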
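Material – GST-tagged AP2 beta2-adaptin appendage (R879A) on 4 µm glutathione beads · Probe or stimulus – fluorescein-tagged arrestin peptide at 50 nM final · Timing – 12 min plus 1 h, RT · Detection – bead flow cytometry, FITC channel · Read-out basis – inhibition as reduced fluorescein signal on beads, percent · Medium – PBS plus Tween 20 (0.05%) and BSA (0.1%)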
hiPSC survival: increases survival of single human iPS cells | hiPSC single-cell survival, ATPlite luminescence; 100% = ROCK inhibitor wells, 0% = DMSO | survival enhancement, % at 20 µM | actives 0.044% (n = 360,000) | AID 602274; in the data active = survival enhancement above about 18%;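 note: cells exposed to compounds for 16 hours before the ATP read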
GRIN3A LBD mod: modulators (binders) of human NR3A ligand-binding domain | NR3A LBD differential scanning fluorimetry, Tm shift; 0% = protein alone, 100% = glycine-bound protein | Tm shift relative to glycine control, % at 25 µM | actives 2.5% (n = 340,000);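 active = melting temperature shift of at least 10% of the positive control shift, at one fixed dose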
H9c2 protect: modulators protecting cardiomyocytes from myocardial damage | H9c2 cardiomyocytes, H2O2 injury protection, ATPLite, 2 h | protection from H2O2 cell death, % at 20 µM | actives 0.63% (n = 360,000) | AID 588492;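 active = compounds giving at least 50% protection of heart cells from peroxide-induced death in the single-dose screen, raw or plate-pattern-corrected value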;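 note: 0% = DMSO wells with peroxide and 100% = DMSO wells without peroxide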
An asterisk follows results filed as active; nt = no result given.

SMILES | FAS TE block | SENP1 FRET inh | Arrestin-AP2 inh | hiPSC survival | GRIN3A LBD mod | H9c2 protect
COc1ccc(-c2[nH]ncc2-c2ccc3c(c2)OCCO3)c(O)c1 | -54.5 | 1.7 | 28.7 | 1.3 | 0.3 | -7.2
Oc1ccc(-c2nccc(-c3ccc(Cl)cc3)n2)cc1 | -3.2 | -0.1 | -11.2 | -0.9 | 56.7* | -3.5
O=C(Nc1ccc(S(=O)(=O)N2CCCC2)cc1)c1ccc(Cl)nc1 | -3.2 | 0.1 | -14.2 | -0.6 | -1.8 | -3.1
CN1C(=O)[C@H]2[C@@H](c3ccc(C(F)(F)F)cc3)N[C@]3(CCCN(Cc4ccc(Br)cc4)C3=O)[C@H]2C1=O | 14.8 | 0.3 | nt | -2.9 | nt | -18.0
O=S(=O)(c1ccc(Cl)cc1)N1CCN(Cc2ccncc2)CC1 | -4.5 | 1.5 | 27.8 | -0.5 | -0.9 | 2.2
O=C(N/N=C/c1cccs1)c1cc(-c2cccc3ccccc23)n[nH]1 | 12.2 | 1.8 | 1.6 | -0.8 | 1.9 | 20.1
CCN(CC)S(=O)(=O)c1ccc(N/N=C/c2cc(OC)c(OC)cc2OC)nc1 | -9.4 | -70.2 | 8.6 | 5.7 | -11.3 | 3.1
O=C(CNc1cccc(C(F)(F)F)c1)N/N=C/c1cn(-c2ccccc2)nc1-c1ccccc1 | 14.4 | -1.3 | 4.9 | -0.6 | 34.3* | -1.9
CCOc1ccc(/C=N/NC(=O)Cc2csc(Nc3cccc(C(F)(F)F)c3)n2)c(OCC)c1 | 13.5 | -0.6 | 6.8 | 1.7 | 10.0* | 2.3
COc1ccc(OC)c(NC(=O)c2cc(-c3c(C)cc(C)cc3O)n[nH]2)c1 | 0.5 | 2.0 | 3.1 | -0.6 | 6.6 | 3.4
O=C(CSc1ccc(Cl)cc1)Nc1cccc(-c2nc3ccccc3[nH]2)c1 | -0.3 | 2.1 | -3.5 | -1.3 | 31.6* | 10.4
CCc1nc2ccc(C(=O)N(C)C(C)C)cn2c1N(CC)Cc1cccc(Br)c1 | -3.8 | -1.6 | nt | -2.0 | nt | -9.0
COc1ccc(NC(=O)c2cc(-c3cc(C)cc(C)c3O)n[nH]2)cc1Cl | 16.5 | 0.2 | 0.6 | 8.6 | 35.6* | -17.6
COc1ccc(C(=O)Nc2ccc(N3CCCCC3)cc2)cc1Br | -1.2 | 0.8 | 7.3 | 1.7 | 10.4* | -4.9
CCN(CC)c1ccc(/C=N/NC(=O)c2ccco2)c(O)c1 | 0.0 | -32.7 | 8.0 | -0.4 | -17.9 | 16.1
O=C1ON=C(c2ccccc2)/C1=C/c1ccc(-c2ccccc2[N+](=O)[O-])o1 | -4.3 | 1.5 | 1.8 | -2.7 | 22.5* | -8.8
O=C(O)c1ccccc1NS(=O)(=O)c1ccc(NN=Cc2ccccc2F)c([N+](=O)[O-])c1 | 20.4 | 2.8 | 33.8 | 6.0 | 10.0* | -3.1
Cn1c(=O)c2c(nc(SCCN3CCOCC3)n2Cc2ccc(Cl)cc2)n(C)c1=O | 1.9 | 2.3 | 1.3 | 0.4 | 1.7 | 64.1*
O=C(NCC(=O)N1CCN(Cc2c(F)cccc2Cl)CC1)c1cccs1 | -6.9 | 0.1 | nt | 2.3 | nt | 2.9
Cc1ccccc1NC1=NS(=O)(=O)c2ccccc21 | -7.0 | 2.0 | -3.5 | -0.6 | -0.7 | -1.8
COc1ccc(NC(=O)Cn2nnc(C(=O)Nc3ccc(F)c(Cl)c3)c2N)cc1OC | -0.2 | 4.0 | 19.0 | 0.0 | 77.5* | -2.2
COc1cc(/C=C2\C(=N)N3N=C(S(C)(=O)=O)SC3=NC2=O)cc(OC)c1OCCOc1ccccc1C | 10.3 | -3.2 | -2.4 | -0.6 | 32.6* | 6.4
O=C(COC(=O)c1ccccn1)c1ccc(Br)cc1 | -9.6 | 2.7 | -11.5 | 5.3 | 0.1 | 3.2
COC(=O)c1c(N)[nH]c(C(=O)c2ccccc2)c1-c1ccc(Br)cc1 | -5.3 | 1.1 | nt | -1.0 | nt | nt
O=C(/C=C/c1ccccc1O)c1ccccc1 | -0.6 | 1.9 | -10.9 | -3.9 | 1.2 | 0.5
SMILES | FAS TE block | SENP1 FRET inh | Arrestin-AP2 inh | hiPSC survival | GRIN3A LBD mod | H9c2 protect
Cc1ccc(-c2csc(NC(=S)NC(=O)/C=C/c3ccco3)n2)cc1 | 22.5 | -0.2 | 14.1 | -1.0 | 17.4* | -13.7
Cc1ccc(-c2cc(C(=O)N3N=C(C(F)F)CC3(O)C(F)F)c3ccccc3n2)cc1C (stereo not drawn) | 36.8 | 0.6 | 7.5 | 3.1 | 34.9* | -16.6
COc1ccc(C2NC(=O)CS2)cc1OC (stereo not drawn) | -8.8 | 2.0 | 4.3 | 7.3 | -0.9 | 4.0
NS(=O)(=O)c1ccc(CCNC(=O)Cc2ccc(Cl)cc2)cc1 | -4.8 | 10.1 | 3.7 | -0.7 | 0.7 | 2.7
COc1ccc(S(=O)(=O)N(C)C[C@H]2OCc3cnnn3CCCC(=O)N([C@@H](C)CO)C[C@H]2C)cc1 | -8.3 | 0.6 | nt | 1.7 | nt | 1.7
CCc1ccc(C2NC(=S)NC3=C2C(=O)N(c2ccccc2OC)C(c2ccc(CC)cc2)N3)cc1 (stereo not drawn) | -93.7 | -0.2 | 8.6 | 1.4 | -7.0 | 10.2
Cc1nc(C)c(C(=O)N/N=C/c2c[nH]c3ccccc23)s1 | -6.3 | -2.1 | 27.9 | -1.3 | -4.2 | 3.7
Cc1ccccc1C1c2[nH]c3ccccc3c2C[C@H]2C(=O)N(c3ccccc3C(=O)NCCCN3CCOCC3)C(=O)N12 (stereo partly drawn) | 7.9 | -33.1 | 5.7 | 17.1 | -2.4 | 54.7*
O=C(COC(=O)CCCCCN=C1NS(=O)(=O)c2ccccc21)Nc1ccc(Cl)c(Cl)c1 | 18.2 | 0.9 | 8.2 | 0.1 | 22.5* | 7.9
CCOc1ccc(OCC(=O)OCC(=O)Nc2ccccc2C#N)cc1 | -4.8 | 0.6 | -3.5 | -0.2 | -0.1 | -1.6
CCc1ccc(CCC(=O)Nc2ccc(Br)cc2)o1 | 10.4 | -5.6 | 2.4 | -0.5 | -4.6 | -2.7
C=CCOc1ccc(/C=C2\C(=N)N3N=C(S(=O)(=O)CC)SC3=NC2=O)cc1OC | -0.4 | -54.0 | 3.9 | 8.6 | 11.2* | 3.2
Cc1cc(C)c2cc3c(N)c(C(=O)N4CCc5ccccc5C4)sc3nc2c1 | 2.1 | 7.4 | 36.2 | 2.7 | -2.7 | 49.2*
CC(=O)c1ccc(NC(=O)Nc2ccc(S(=O)(=O)N3CCCC3)cc2)cc1 | 4.2 | 0.4 | 30.0 | -0.4 | 30.2* | -11.7
N=C1S/C(=C\c2ccc(O)cc2)C(=O)N1c1ccc(F)cc1 | 0.5 | 16.9 | 39.0 | -1.7 | 21.6* | -1.1
O=C(Nc1cc(Cl)cc(Cl)c1)c1cccc(OC(F)F)c1 | 38.1 | -0.1 | 18.7 | 5.3 | 25.5* | -23.0
COc1ccc(NC(=S)NNc2ccc(S(=O)(=O)Nc3ccccc3C(=O)O)cc2[N+](=O)[O-])cc1 | 5.1 | 2.4 | 39.6 | 2.2 | 15.9* | -4.3
c1cc(C2OCCO2)cs1 | -6.7 | 0.8 | nt | 1.6 | nt | -4.6

From PubChem
